Data taken from ChEMBL document CHEMBL1806372, “Cytotoxic ring A-modified steroid analogues derived from Grundmann's ketone” (Eur J Med Chem, 2011).

What was measured:
Assay type in all cases: functional
[1] = test system: A498; experiment: Growth inhibition of human A498 cells assessed as cell growth at 10^-5 M after 48 hrs by sulforhodamine B assay; settings: A498, 48 h, read-out: Activity
Method in brief: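 NCI 60-cell panel single high-dose screen: compound applied at 10^-5 M for 48 h, endpoint by sulforhodamine B protein-binding dye. Values reported as growth percent of treated cells relative to untreated control cells.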

[2] = test system: M14; experiment: Growth inhibition of human M14 cells assessed as cell growth at 10^-5 M after 48 hrs by sulforhodamine B assay; settings: M14, 48 h, read-out: Activity
Method in brief: (§1)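 NCI-60 single high-dose screen run under the NCI protocol. Cells were incubated with compound at 10^-5 M for 48 h. The end point was determined by sulforhodamine B protein staining. Results are reported as percent growth of treated cells relative to untreated control cells.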

[3] = test system: Malme-3M; experiment: Cytotoxicity against human MALME-3M cells after 48 hrs by sulforhodamine B assay; settings: read-out: LC50 (the source's name)
Method in brief: (§2)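 NCI 60 human tumour cell line panel run to the NCI protocol. GI50, TGI and LC50 come from log concentration vs % growth inhibition curves for each cell line. Lines insensitive at the top concentration are reported with ">".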

[4] = test system: T47D; experiment: Growth inhibition of human T47D cells assessed as cell growth at 10^-5 M after 48 hrs by sulforhodamine B assay; settings: read-out: Activity
Method in brief: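 NCI 60-cell panel single-dose screen under the NCI protocol. Cells are exposed to compound at one concentration (10^-5 M) for 48 h. The end point is protein staining with sulforhodamine B. Each line is reported as percent growth of treated cells relative to untreated control cells.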

[5] = test system: NCI-H322M; experiment: Growth inhibition of human NCI-H322M cells after 48 hrs by sulforhodamine B assay
Method in brief: (§3)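 GI50, TGI and LC50 were derived from log concentration versus % growth inhibition curves for each cell line. GI50 is the concentration giving a 50% decrease in net cell growth. Insensitive lines are reported as greater than the highest concentration.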

[6] = test system: SF-539; experiment: Cytotoxicity against human SF539 cells after 48 hrs by sulforhodamine B assay; settings: SF-539, 48 h, read-out: LC50 (the source's name); method in brief: as §2
[7] = test system: LOX IMVI; experiment: Growth inhibition of human LOXIMVI cells after 48 hrs by sulforhodamine B assay
Method in brief: (§4)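 From log concentration versus % growth curves, GI50 (50% decrease in net growth), TGI (total growth inhibition) and LC50 (net 50% loss of initial cells) are derived for each line.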

[8] = test system: NCI-H322M; experiment: Cytotoxicity against human NCI-H322M cells after 48 hrs by sulforhodamine B assay; settings: read-out: LC50 (the source's name); method in brief: as §2
[9] = test system: BT-549; experiment: Cytotoxicity against human BT549 cells after 48 hrs by sulforhodamine B assay; settings: BT-549, 48 h, read-out: LC50 (the source's name); method in brief: as §2
[10] = test system: MOLT-4; experiment: Cytotoxicity against human MOLT4 cells after 48 hrs by sulforhodamine B assay; settings: MOLT-4, 48 h, read-out: LC50 (the source's name); method in brief: as §2
[11] = test system: NCI-H226; experiment: Cytotoxicity against human NCI-H226 cells after 48 hrs by sulforhodamine B assay; settings: NCI-H226, 48 h, read-out: LC50 (the source's name); method in brief: as §2
[12] = test system: HCT-116; experiment: Cytotoxicity against human HCT116 cells after 48 hrs by sulforhodamine B assay; settings: HCT-116, 48 h, read-out: LC50 (the source's name); method in brief: as §2
[13] = test system: HOP-62; experiment: Cytotoxicity against human HOP62 cells after 48 hrs by sulforhodamine B assay; settings: HOP-62, 48 h, read-out: LC50 (the source's name); method in brief: as §2
[14] = test system: TK-10; experiment: Cytotoxicity against human TK10 cells after 48 hrs by sulforhodamine B assay; settings: TK-10, 48 h, read-out: LC50 (the source's name)
[15] = test system: PC-3; experiment: Cytotoxicity against human PC3 cells after 48 hrs by sulforhodamine B assay; settings: PC-3, 48 h, read-out: LC50 (the source's name); method in brief: as §2
[16] = test system: NCI/ADR-RES; experiment: Cytotoxicity against human NCI/ADR-RES cells after 48 hrs by sulforhodamine B assay; settings: read-out: LC50 (the source's name); method in brief: as §2
[17] = test system: Malme-3M; experiment: Growth inhibition of human MALME-3M cells assessed as cell growth at 10^-5 M after 48 hrs by sulforhodamine B assay; settings: read-out: Activity; method in brief: as §1
[18] = test system: SW-620; experiment: Growth inhibition of human SW620 cells after 48 hrs by sulforhodamine B assay; settings: SW-620, 48 h
Method in brief: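 NCI 60-cell panel five-dose assay. GI50, TGI and LC50 are derived from log concentration versus % growth inhibition curves. Cell lines insensitive at the top concentration are given a ">" prefix.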

[19] = test system: MDA-MB-435; experiment: Cytotoxicity against human MDA-MB-435 cells after 48 hrs by sulforhodamine B assay; settings: MDA-MB-435, 48 h, read-out: LC50 (the source's name); method in brief: as §2
[20] = test system: NCI-H226; experiment: Growth inhibition of human NCI-H226 cells after 48 hrs by sulforhodamine B assay; settings: NCI-H226, 48 h; method in brief: as §3
[21] = test system: DU-145; experiment: Growth inhibition of human DU145 cells after 48 hrs by sulforhodamine B assay; settings: DU-145, 48 h; method in brief: as §4
[22] = test system: RPMI-8226; experiment: Cytotoxicity against human RPMI8226 cells after 48 hrs by sulforhodamine B assay; settings: RPMI-8226, 48 h, read-out: LC50 (the source's name); method in brief: as §2
[23] = test system: M14; experiment: Cytotoxicity against human M14 cells after 48 hrs by sulforhodamine B assay; settings: M14, 48 h, read-out: LC50 (the source's name); method in brief: as §2
[24] = test system: HCC 2998; experiment: Growth inhibition of human HCC2998 cells after 48 hrs by sulforhodamine B assay; settings: HCC 2998, 48 h; method in brief: as §4
[25] = test system: HL-60(TB); experiment: Growth inhibition of human HL-60(TB) cells assessed as cell growth at 10^-5 M after 48 hrs by sulforhodamine B assay; settings: HL-60, 48 h, read-out: Activity
Method in brief: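 NCI single high-dose screen across the 60-cell panel (leukemia, melanoma, lung, colon, brain, breast, ovary, kidney, prostate), run per NCI protocol. Cells incubated with compound at 10^-5 M for 48 h. Sulforhodamine B protein-binding dye end point. Reported as growth percent of treated vs untreated control cells.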

[26] = test system: PC-3; experiment: Growth inhibition of human PC3 cells assessed as cell growth at 10^-5 M after 48 hrs by sulforhodamine B assay; settings: PC-3, 48 h, read-out: Activity; method in brief: as §1
[27] = test system: NCI/ADR-RES; experiment: Growth inhibition of human NCI/ADR-RES cells after 48 hrs by sulforhodamine B assay; method in brief: as §3
[28] = test system: SK-MEL-2; experiment: Growth inhibition of human SK-MEL-2 cells after 48 hrs by sulforhodamine B assay; settings: SK-MEL-2, 48 h; method in brief: as §3
[29] = test system: BT-549; experiment: Growth inhibition of human BT549 cells after 48 hrs by sulforhodamine B assay; settings: BT-549, 48 h; method in brief: as §4
[30] = test system: RXF 393; experiment: Growth inhibition of human RXF393 cells after 48 hrs by sulforhodamine B assay; settings: RXF 393, 48 h; method in brief: as §3
[31] = test system: NCI-H23; experiment: Growth inhibition of human NCI-H23 cells after 48 hrs by sulforhodamine B assay; settings: NCI-H23, 48 h; method in brief: as §3

SMILES: CC(C)CCC[C@@H](C)[C@H]1CC[C@H]2C3=CCn4c(=O)ccc(=O)n4[C@@H]3CC[C@]12C
- growth at 10 µM [1]: -94.8%
- growth at 10 µM [2]: -87.1%
- CC50 [3]: 6380 nM
- growth at 10 µM [4]: -75.2%
- GI50 [5]: 1450 nM
- TGI [5]: 2910 nM
- CC50 [6]: 5640 nM
- GI50 [7]: 288 nM
- TGI [7]: 1050 nM
- CC50 [8]: 5840 nM
- CC50 [9]: 2970 nM
- CC50 [10]: > 100000 nM
- CC50 [11]: 8330 nM
- CC50 [12]: 594 nM
- CC50 [13]: 5330 nM
- CC50 [14]: 3600 nM
- CC50 [15]: 4830 nM
- CC50 [16]: 2280 nM
- growth at 10 µM [17]: -98%
- GI50 [18]: 375 nM
- TGI [18]: 1360 nM
- CC50 [19]: 7680 nM
- GI50 [20]: 1270 nM
- TGI [20]: 3260 nM
- GI50 [21]: 1040 nM
- TGI [21]: 2260 nM
- CC50 [22]: > 100000 nM
- CC50 [23]: 3320 nM
- GI50 [24]: 431 nM
- TGI [24]: 1640 nM
- growth at 10 µM [25]: -43.3%
- growth at 10 µM [26]: -85.5%
- GI50 [27]: 417 nM
- TGI [27]: 1900 nM
- GI50 [28]: 286 nM
- TGI [28]: 774 nM
- GI50 [29]: 312 nM
- TGI [29]: 876 nM
- GI50 [30]: 952 nM
- TGI [30]: 2300 nM
- GI50 [31]: 1420 nM
- TGI [31]: 3580 nM

SMILES: CC(C)CCC[C@@H](C)[C@H]1CC[C@H]2[C@@H]3CCN4C(=O)CCC(=O)N4[C@@H]3CC[C@]12C
- growth at 10 µM [1]: 89.2%
- growth at 10 µM [2]: 90.5%
- growth at 10 µM [4]: 64.4%
- growth at 10 µM [17]: 95.6%
- growth at 10 µM [25]: 72%
- growth at 10 µM [26]: 70.5%

SMILES: CC(C)CCC[C@@H](C)[C@H]1CC[C@H]2C3=CC[C@@H]4C(=O)C=CC(=O)[C@@H]4[C@@H]3CC[C@]12C
- growth at 10 µM [1]: -6.21%
- growth at 10 µM [2]: 5.05%
- CC50 [3]: > 100000 nM
- growth at 10 µM [4]: -18.9%
- GI50 [5]: 305 nM
- TGI [5]: 849 nM
- CC50 [6]: > 100000 nM
- GI50 [7]: 227 nM
- TGI [7]: 1170 nM
- CC50 [8]: > 100000 nM
- CC50 [9]: > 100000 nM
- CC50 [10]: > 100000 nM
- CC50 [11]: > 100000 nM
- CC50 [12]: > 3910 nM
- CC50 [13]: > 100000 nM
- CC50 [14]: > 100000 nM
- CC50 [15]: > 100000 nM
- CC50 [16]: > 100000 nM
- growth at 10 µM [17]: 17.5%
- GI50 [18]: 141 nM
- CC50 [19]: > 100000 nM
- GI50 [20]: 480 nM
- GI50 [21]: 632 nM
- TGI [21]: > 100000 nM
- CC50 [22]: > 100000 nM
- CC50 [23]: > 100000 nM
- GI50 [24]: 274 nM
- TGI [24]: 855 nM
- growth at 10 µM [25]: -5.46%
- growth at 10 µM [26]: 9.01%
- GI50 [27]: 275 nM
- GI50 [28]: 3370 nM
- TGI [28]: > 100000 nM
- GI50 [29]: 427 nM
- TGI [29]: 2550 nM
- GI50 [30]: 201 nM
- TGI [30]: 995 nM
- GI50 [31]: 147 nM
